Experimental data from ChEMBL document CHEMBL1134930, “Novel nucleotide phosphonate analogues with potent antitumor activity” (Bioorg Med Chem Lett, 2002).

Legend:
[1] = test system: NCI-H460; test: Compound was evaluated for its in vitro activity in human solid tumor cell line H-460 measured in a [3H]thymidine incorporation assay; assay type: functional, cell-based; conditions: NCI-H460, 72 h
Procedure, shortened: (§1)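 Cell lines adapted to RPMI medium, exposed to compound for 72 h at 37 °C under 5% CO2. Methyl-[3H]-thymidine (0.5 μCi) added for the final 16 h, then incorporation measured. Antiproliferative IC50 (μM) reported.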

[2] = test system: SF-268; test: Compound was evaluated for its in vitro activity in human solid tumor cell line SF-268 measured in a [3H]thymidine incorporation assay; assay type: functional, cell-based; conditions: SF-268, 72 h; procedure, shortened: as §1
[3] = test system: MCF7; test: Compound was evaluated for its in vitro activity in human solid tumor cell line MCF-7 measured in a [3H]thymidine incorporation assay; assay type: functional, cell-based; conditions: MCF7, 72 h; procedure, shortened: as §1
[4] = test system: MRC5; test: Cytotoxicity of compound was evaluated against MRC-5 cell line.; assay type: functional; conditions: Homo sapiens

IC50 [1] [µM]	IC50 [2] [µM]	IC50 [3] [µM]	Structure (SMILES)	CC50 [4] [µg/mL]
57	> 100	52	Nc1nc(N)c2ncn(C[C@@H]3CC[C@@H](P(=O)(O)O)O3)c2n1	–
30	13	53	Nc1nc(O)c2ncn(C[C@H]3O[C@H](P(=O)(O)O)C[C@@H]3O)c2n1	–
7.6	2.4	5.6	CO[C@H]1C[C@H](P(=O)(O)O)O[C@@H]1Cn1cnc2c(O)nc(N)nc21	–
> 100	> 100	> 100	Nc1nc(O)c2ncn(C[C@H]3O[C@@H](P(=O)(O)O)[C@H](O)[C@@H]3O)c2n1	–
44	> 100	> 100	Nc1nc(O)c2ncn(C[C@H]3O[C@@H](P(=O)(O)O)C[C@@H]3F)c2n1	–
40	> 100	67	Nc1nc(O)c2ncn(C[C@@H]3CC[C@H](P(=O)(O)O)O3)c2n1	> 10
64	> 100	> 100	N.Nc1nc(O)c2ncn(C[C@@H]3CC[C@@H](P(=O)(O)O)O3)c2n1	28
20	28	48	Nc1nc(NC2CC2)c2ncn(C[C@H]3O[C@@H](P(=O)(O)O)C[C@@H]3O)c2n1	–
> 100	> 100	> 100	Nc1nc(NC2CC2)c2ncn(C[C@@H]3CC[C@@H](P(=O)(O)O)O3)c2n1	–
0.53	0.14	0.67	Nc1nc(O)c2ncn(C[C@H]3O[C@@H](P(=O)(O)O)C[C@@H]3O)c2n1	–
0.71	1.2	1.4	Nc1nc(N)c2ncn(C[C@H]3O[C@@H](P(=O)(O)O)C[C@@H]3O)c2n1	–
7.1	44	> 12	Nc1nc(O)c2ncn(C[C@H]3O[C@@H](P(=O)(O)O)C[C@H]3F)c2n1	–
